# Reference: ChEMBL document CHEMBL4350970, “Rational Design of 5-(4-(Isopropylsulfonyl)phenyl)-3-(3-(4-((methylamino)methyl)phenyl)isoxazol-5-yl)pyrazin-2-amine (VX-970, M6620): Optimization of Intra- and Intermolecular Polar Interactions of a New Ataxia Telangiectasia Mutated and Rad3-Related (ATR) Kinase Inhibitor” (J Med Chem, 2019)
# Calls of active or inactive are those of the source. No cut-off for these calls is given here.
# How the values were obtained:
# [1] = target: Serine-protein kinase ATM (Homo sapiens, UniProt Q13315); experiment: Inhibition of full-length ATM (unknown origin) using DPSVEPPLSQETFSDKKK peptide as substrate measured after 24 hrs in presence of [gamma-33P] ATP by microbeta liquid scintillation counting analysis
# Procedure, shortened: (§1)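 Radiometric phosphate incorporation assay with full-length kinase (ATR and ATM made in-house; DNA-PK purchased) premixed with buffer and target peptide. Compound added in DMSO over a range of concentrations, final DMSO 7%. Started with [γ-33P]ATP at 25 °C. Stopped with phosphoric acid (final 100 mM) and ATP (final […]), captured on phosphocellulose, washed with 100 mM phosphoric acid, then scintillation counted. Dose-response fitting.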
# [2] = target: DNA-dependent protein kinase catalytic subunit (Homo sapiens, UniProt P78527); experiment: Inhibition of purified recombinant human full-length DNA-PK using EPPLSQEAFADLWKKK peptide as substrate measured after 2 hrs in presence of [gamma-33P] ATP by microbeta liquid scintillation counting analysis; procedure, shortened: as §1
# [3] = target: T1, Serine/threonine-protein kinase ATR (Homo sapiens, UniProt Q13535); experiment: Inhibition of ATR in human HCT116 cells assessed as reduction in histone H2AX phosphorylation by Hoechst staining-based immunofluorescence microscopic analysis; format: cell-based
# [4] = Aqueous solubility of the compound in PBS incubated overnight by UPLC-MS analysis; format: physicochemical
# Procedure, shortened: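 Compounds dissolved in DMSO (standard) or in DPBS (10 mM phosphate, 140 mM NaCl) to at most 200 µM. PBS samples sealed, shaken overnight at room temperature, then centrifuged 45 min at 4000 rpm, 22 °C. UV AUC from UPLC-MS compared with the DMSO standard: solubility = AUC(PBS)/AUC(standard) × [standard].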
# [5] = Dissociation constant, pKa of compound; format: physicochemical
# [6] = target: T1, Serine/threonine-protein kinase ATR; experiment: Inhibition of recombinant human full-length N-terminal Flag epitope-tagged ATR expressed in HEK293T cells using ASELPASQPQPFSAKKK peptide as substrate measured after 24 hrs in presence of [gamma-33P] ATP by microbeta liquid scintillation counting analysis; procedure, shortened: as §1
# Homo sapiens [7] = species on record: Homo sapiens; experiment: Selectivity ratio of Ki for full-length ATM (unknown origin) to Ki for recombinant human full-length N-terminal Flag epitope-tagged ATR expressed in HEK293T cells; format: cell-based
# Procedure, shortened: (§2)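 Ratio of Ki values from the radiometric [γ-33P]ATP phosphocellulose-capture assays with full-length kinases: ATM or DNA-PK Ki over ATR Ki.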
# [8] = target: Glycogen synthase kinase-3 beta (Homo sapiens, UniProt P49841); experiment: Inhibition of human GSK3beta
# Homo sapiens [9] = species on record: Homo sapiens; experiment: Selectivity ratio of Ki for purified recombinant human full-length DNA-PK to Ki for recombinant human full-length N-terminal Flag epitope-tagged ATR expressed in HEK293T cells; procedure, shortened: as §2
# HCT-116 [10] = experiment: Potentiation of cisplatin-induced antiproliferative activity against human HCT116 cells assessed as reduction in cell viability at 500 nM measured after 96 hrs by MTS assay; format: functional, cell-based
# Procedure, shortened: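 HCT116 cells from ATCC, exponentially growing, plated and left to adhere overnight. Compound and cisplatin added at the indicated concentrations, then incubated 96 h. MTS reagent added and absorbance read at 490 nm after 1 h. Synergy and antagonism assessed with Macsynergy analysis.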
# [11] = target: Dual specificity tyrosine-phosphorylation-regulated kinase 2 (Homo sapiens, UniProt Q92630); experiment: ATP competitive inhibition of human DYRK2
# [12] = target: Mast/stem cell growth factor receptor Kit (Homo sapiens, UniProt P10721, D816H); experiment: ATP competitive inhibition of human c-Kit D816H mutant
# [13] = target: Tyrosine-protein kinase ABL1 (Homo sapiens, UniProt P00519, T315I); experiment: ATP competitive inhibition of human ABL T315I mutant
# [14] = Permeability across apical to basolateral side in human Caco2 cells; format: ADME, cell-based; settings: Caco-2, read-out: permeability
# [15] = target: Receptor-type tyrosine-protein kinase FLT3 (Homo sapiens, UniProt P36888, D835Y); experiment: ATP competitive inhibition of human Flt3 D835Y mutant
# [16] = target: Receptor-type tyrosine-protein kinase FLT3 (Homo sapiens, UniProt P36888); experiment: Inhibition of human Flt3
# [17] = target: Vascular endothelial growth factor receptor 3 (Homo sapiens, UniProt P35916); experiment: ATP competitive inhibition of human Flt4
# [18] = target: Glycogen synthase kinase-3 alpha (Homo sapiens, UniProt P49840); experiment: ATP competitive inhibition of human GSK3alpha
# [19] = target: Tyrosine-protein kinase JAK2 (Homo sapiens, UniProt O60674); experiment: Inhibition of human JAK2
# [20] = target: Tyrosine-protein kinase Mer (Homo sapiens, UniProt Q12866); experiment: ATP competitive inhibition of human Mer
# [21] = target: Mitogen-activated protein kinase kinase kinase 9 (Homo sapiens, UniProt P80192); experiment: ATP competitive inhibition of human MLK1
# [22] = target: Tyrosine-protein kinase SYK (Homo sapiens, UniProt P43405); experiment: Inhibition of human SYK
# Cytochrome P450 2C9 = Cytochrome P450 2C9 (Homo sapiens, UniProt P11712); experiment: Inhibition of CYP2C9 (unknown origin); format: ADME
# [23] = target: Voltage-gated inwardly rectifying potassium channel KCNH2 (Homo sapiens, UniProt Q12809); experiment: Inhibition of human ERG
# [24] = Volume of distribution at steady state in Sprague-Dawley rat at 10 mg/kg administered as iv infusion for 3 hrs; format: ADME, organism-based; settings: in vivo, read-out: Vdss
# Procedure, shortened: (§3)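 Male Sprague-Dawley rats (about 200-350 g), catheterized in jugular and femoral veins under isoflurane; n=3. IV infusion at 3.33 mg/kg/h for 3 h (nominal 10 mg/kg, as free base) in 5% Captisol:2.5% mannitol in water. Jugular blood drawn at 0-51 h, centrifuged 3,000 G, 10 min, 4 °C; plasma collected.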
# [25] = Half life in Sprague-Dawley rat at 10 mg/kg administered as iv infusion for 3 hrs; format: ADME, organism-based; settings: in vivo; procedure, shortened: as §3
# HCT-116 [26] = experiment: Potentiation of cisplatin-induced antiproliferative activity against human HCT116 cells assessed as reduction in cell viability at < 50 nM measured after 96 hrs by MTS assay; format: functional, cell-based
# Procedure, shortened: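 HCT116 cells plated and left to adhere overnight. Compound and cisplatin added the next day at set concentrations, then incubated 96 h. MTS reagent added; absorbance at 490 nm read after 1 h. Synergy and antagonism assessed by MacSynergy analysis.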
# [27] = target: Cytochrome P450 2D6, Homo sapiens (UniProt P10635); experiment: Inhibition of CYP2D6 (unknown origin)
# Sequence of Serine-protein kinase ATM (Q13315 whole entry): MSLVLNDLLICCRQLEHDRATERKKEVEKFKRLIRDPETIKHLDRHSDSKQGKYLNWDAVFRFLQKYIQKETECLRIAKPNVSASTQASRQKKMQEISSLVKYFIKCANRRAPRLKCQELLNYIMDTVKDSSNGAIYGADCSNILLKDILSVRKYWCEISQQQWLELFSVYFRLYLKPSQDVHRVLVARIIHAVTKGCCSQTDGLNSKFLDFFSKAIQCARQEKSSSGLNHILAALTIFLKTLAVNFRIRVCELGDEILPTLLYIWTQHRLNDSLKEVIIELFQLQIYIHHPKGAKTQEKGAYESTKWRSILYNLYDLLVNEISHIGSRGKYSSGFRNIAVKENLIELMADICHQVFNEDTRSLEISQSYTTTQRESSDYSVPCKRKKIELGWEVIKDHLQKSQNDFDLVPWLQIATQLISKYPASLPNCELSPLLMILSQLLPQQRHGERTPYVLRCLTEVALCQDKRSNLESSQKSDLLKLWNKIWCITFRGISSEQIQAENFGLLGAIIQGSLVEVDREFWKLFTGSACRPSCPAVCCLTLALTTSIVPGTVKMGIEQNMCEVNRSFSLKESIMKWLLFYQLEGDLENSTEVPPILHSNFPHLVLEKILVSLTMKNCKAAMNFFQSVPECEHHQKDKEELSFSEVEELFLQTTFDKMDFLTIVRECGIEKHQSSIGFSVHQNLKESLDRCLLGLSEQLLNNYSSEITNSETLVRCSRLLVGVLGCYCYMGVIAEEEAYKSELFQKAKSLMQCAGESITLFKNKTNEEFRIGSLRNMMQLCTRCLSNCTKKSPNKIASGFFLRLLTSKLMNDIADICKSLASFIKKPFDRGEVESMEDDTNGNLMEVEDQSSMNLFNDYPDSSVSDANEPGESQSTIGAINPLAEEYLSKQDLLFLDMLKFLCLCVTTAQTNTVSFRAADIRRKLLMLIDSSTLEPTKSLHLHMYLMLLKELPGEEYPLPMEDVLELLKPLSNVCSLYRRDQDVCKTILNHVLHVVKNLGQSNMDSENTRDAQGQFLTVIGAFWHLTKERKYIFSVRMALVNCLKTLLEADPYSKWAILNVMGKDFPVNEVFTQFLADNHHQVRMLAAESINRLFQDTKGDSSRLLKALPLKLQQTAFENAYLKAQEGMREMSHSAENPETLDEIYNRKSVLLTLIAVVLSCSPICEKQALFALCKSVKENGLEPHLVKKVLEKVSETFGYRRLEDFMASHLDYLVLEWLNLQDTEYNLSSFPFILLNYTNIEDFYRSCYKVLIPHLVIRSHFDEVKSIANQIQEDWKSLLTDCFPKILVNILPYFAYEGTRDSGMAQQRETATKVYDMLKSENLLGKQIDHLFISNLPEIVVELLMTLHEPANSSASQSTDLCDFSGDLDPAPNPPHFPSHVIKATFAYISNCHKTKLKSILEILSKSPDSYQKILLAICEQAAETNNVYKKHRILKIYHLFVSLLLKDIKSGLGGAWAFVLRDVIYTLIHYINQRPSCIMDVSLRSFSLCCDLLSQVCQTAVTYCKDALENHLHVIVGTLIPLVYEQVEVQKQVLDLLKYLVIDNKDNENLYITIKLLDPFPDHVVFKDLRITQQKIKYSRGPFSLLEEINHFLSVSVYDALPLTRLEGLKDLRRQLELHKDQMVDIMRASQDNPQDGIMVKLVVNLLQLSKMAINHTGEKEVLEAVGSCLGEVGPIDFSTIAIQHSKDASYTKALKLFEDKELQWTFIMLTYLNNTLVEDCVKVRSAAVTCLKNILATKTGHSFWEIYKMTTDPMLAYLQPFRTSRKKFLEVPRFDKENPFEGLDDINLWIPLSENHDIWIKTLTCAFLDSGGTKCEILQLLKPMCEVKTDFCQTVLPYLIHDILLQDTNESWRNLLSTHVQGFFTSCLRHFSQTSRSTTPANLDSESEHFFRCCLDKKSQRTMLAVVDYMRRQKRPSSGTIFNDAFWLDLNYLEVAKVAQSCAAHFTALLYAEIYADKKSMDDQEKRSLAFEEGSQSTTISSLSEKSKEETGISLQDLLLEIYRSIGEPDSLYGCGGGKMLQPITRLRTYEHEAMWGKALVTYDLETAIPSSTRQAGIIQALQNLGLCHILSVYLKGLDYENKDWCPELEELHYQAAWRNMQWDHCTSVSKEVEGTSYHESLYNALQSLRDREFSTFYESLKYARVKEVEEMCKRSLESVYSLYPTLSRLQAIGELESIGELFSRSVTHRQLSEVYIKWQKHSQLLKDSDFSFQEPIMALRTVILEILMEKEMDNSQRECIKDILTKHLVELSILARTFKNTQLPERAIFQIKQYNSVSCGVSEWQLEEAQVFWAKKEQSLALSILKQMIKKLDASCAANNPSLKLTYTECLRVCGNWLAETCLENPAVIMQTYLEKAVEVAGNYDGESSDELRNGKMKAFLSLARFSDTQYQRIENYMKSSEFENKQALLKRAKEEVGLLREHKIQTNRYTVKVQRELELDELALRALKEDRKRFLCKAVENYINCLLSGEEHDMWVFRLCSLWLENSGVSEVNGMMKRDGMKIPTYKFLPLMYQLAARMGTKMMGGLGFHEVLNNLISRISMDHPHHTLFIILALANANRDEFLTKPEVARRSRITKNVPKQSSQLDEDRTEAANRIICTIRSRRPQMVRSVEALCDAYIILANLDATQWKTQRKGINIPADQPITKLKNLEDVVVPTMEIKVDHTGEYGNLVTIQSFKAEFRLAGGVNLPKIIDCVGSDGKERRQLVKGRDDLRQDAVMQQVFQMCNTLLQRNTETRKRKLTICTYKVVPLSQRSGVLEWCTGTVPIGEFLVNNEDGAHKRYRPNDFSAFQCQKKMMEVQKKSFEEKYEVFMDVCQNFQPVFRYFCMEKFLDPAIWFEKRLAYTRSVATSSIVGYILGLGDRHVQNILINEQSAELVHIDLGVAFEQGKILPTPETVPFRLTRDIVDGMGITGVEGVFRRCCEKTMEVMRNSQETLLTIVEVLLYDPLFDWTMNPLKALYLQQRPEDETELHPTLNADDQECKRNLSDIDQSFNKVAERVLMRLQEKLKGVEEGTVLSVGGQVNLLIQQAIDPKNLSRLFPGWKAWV
# Sequence of Glycogen synthase kinase-3 beta (P49841 whole entry): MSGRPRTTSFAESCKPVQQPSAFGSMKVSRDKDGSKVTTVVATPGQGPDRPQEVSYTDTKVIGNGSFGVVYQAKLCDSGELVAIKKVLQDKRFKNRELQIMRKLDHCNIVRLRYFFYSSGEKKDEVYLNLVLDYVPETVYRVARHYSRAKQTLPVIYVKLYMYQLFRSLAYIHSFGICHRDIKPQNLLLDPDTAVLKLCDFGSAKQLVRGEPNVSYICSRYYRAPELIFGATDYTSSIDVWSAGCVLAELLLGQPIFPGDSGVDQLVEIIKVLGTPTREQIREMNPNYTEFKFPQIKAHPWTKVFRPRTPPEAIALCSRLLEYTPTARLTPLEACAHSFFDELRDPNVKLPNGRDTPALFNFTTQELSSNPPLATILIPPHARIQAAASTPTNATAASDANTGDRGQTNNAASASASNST
# Sequence of Dual specificity tyrosine-phosphorylation-regulated kinase 2 (Q92630 whole entry): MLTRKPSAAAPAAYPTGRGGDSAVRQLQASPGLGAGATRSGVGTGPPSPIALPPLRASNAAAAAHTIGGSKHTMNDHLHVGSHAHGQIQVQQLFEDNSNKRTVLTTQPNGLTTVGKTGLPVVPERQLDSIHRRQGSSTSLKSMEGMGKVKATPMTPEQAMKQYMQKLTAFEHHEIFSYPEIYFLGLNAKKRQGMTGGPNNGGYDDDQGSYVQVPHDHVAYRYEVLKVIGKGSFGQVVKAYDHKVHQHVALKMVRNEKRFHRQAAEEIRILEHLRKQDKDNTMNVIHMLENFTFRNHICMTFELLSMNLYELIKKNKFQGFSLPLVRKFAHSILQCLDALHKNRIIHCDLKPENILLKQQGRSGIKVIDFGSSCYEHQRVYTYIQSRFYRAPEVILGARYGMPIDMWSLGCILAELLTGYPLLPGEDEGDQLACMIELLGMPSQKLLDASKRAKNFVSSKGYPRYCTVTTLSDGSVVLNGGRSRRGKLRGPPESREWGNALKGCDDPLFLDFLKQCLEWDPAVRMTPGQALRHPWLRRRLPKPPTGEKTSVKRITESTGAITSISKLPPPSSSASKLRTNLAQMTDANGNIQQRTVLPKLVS
# Sequence of Tyrosine-protein kinase Mer (Q12866 whole entry): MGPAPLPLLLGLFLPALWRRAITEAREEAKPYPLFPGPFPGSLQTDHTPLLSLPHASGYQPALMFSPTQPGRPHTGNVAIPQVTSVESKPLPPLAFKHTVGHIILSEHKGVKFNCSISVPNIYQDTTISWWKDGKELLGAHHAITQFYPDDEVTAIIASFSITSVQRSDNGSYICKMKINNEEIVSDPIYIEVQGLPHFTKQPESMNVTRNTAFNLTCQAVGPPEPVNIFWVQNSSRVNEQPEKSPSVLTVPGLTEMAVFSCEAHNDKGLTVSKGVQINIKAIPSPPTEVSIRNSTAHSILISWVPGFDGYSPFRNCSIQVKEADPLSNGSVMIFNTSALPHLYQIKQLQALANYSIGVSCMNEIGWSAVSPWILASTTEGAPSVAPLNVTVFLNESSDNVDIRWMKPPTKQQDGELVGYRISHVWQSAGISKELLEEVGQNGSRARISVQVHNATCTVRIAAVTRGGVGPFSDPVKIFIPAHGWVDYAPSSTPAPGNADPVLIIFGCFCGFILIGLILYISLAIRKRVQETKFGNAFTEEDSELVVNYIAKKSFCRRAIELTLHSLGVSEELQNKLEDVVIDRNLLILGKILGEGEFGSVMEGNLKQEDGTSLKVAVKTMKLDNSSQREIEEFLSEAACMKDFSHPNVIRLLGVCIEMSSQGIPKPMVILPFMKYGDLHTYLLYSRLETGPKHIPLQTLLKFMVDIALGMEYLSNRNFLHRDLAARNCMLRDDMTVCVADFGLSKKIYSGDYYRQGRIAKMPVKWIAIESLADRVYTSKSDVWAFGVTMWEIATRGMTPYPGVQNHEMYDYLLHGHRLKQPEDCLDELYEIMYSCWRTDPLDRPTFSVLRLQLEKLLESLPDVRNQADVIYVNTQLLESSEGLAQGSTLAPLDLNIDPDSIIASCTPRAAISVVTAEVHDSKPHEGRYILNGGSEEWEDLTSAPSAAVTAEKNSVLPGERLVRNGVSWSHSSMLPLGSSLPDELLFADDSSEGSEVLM
structure (smiles),measurement,setting,value
CC(C)S(=O)(=O)c1ccc(-c2cnc(N)c(-c3ncc(-c4ccccc4)o3)n2)cc1,Ki,[1],> 10000 nM
same,Ki,[2],> 4000 nM
same,IC50,[3],> 2500 nM
CC(C)S(=O)(=O)c1ccc(-c2cnc(N)c(-c3cc(-c4ccc(CNC5CCOCC5)cc4)no3)n2)cc1,Ki,[1],189 nM
same,Ki,[2],> 4000 nM
same,solubility,[4],0.8 µM
same,pKa,[5],9.7
CC(C)S(=O)(=O)c1ccc(-c2cnc(N)c(-c3cc(-c4ccc([C@@H](C)N)cc4)no3)n2)cc1,Ki,[6],0.53 nM
same,Ki,[1],105 nM
same,Ki,[2],1700 nM
same,IC50,[3],130 nM
same,solubility,[4],45.1 µM
CC(C)S(=O)(=O)c1ccc(-c2cnc(N)c(-c3cc(-c4ccccc4)no3)n2)cc1,Ki,[6],1 to 1.3 nM
same,Ki,[1],1400 nM
same,Ki,[2],> 4000 nM
same,IC50,[3],1100 nM
same,Ratio Ki,Homo sapiens [7],> 1000
same,solubility,[4],< 0.3 µM
same,Ki,[8],650 nM
same,Ratio Ki,Homo sapiens [9],> 1000
CC(C)S(=O)(=O)c1ccc(-c2cnc(N)c(-c3nnc(-c4ccccc4)s3)n2)cc1,Ki,[6],1 nM
same,Ki,[1],> 4000 nM
same,Ki,[2],> 4000 nM
same,IC50,[3],1700 nM
same,Ratio Ki,Homo sapiens [7],> 1000
same,Ratio Ki,Homo sapiens [9],> 1000
CS(=O)(=O)c1ccc(-c2cnc(N)c(C(=O)Nc3ccccc3)n2)cc1,Activity,HCT-116 [10],Active
CC(C)S(=O)(=O)c1ccc(-c2cnc(N)c(-c3cnc(-c4ccccc4)o3)n2)cc1,Ki,[6],21 nM
same,Ki,[1],> 10000 nM
same,Ki,[2],> 4000 nM
CC(C)S(=O)(=O)c1ccc(-c2cnc(N)c(-c3cn(-c4ccccc4)nn3)n2)cc1,Ki,[1],1300 nM
same,Ki,[2],> 4000 nM
same,IC50,[3],> 2500 nM
CC(C)S(=O)(=O)c1ccc(-c2cnc(N)c(-c3cc(-c4ccc([C@H](C)N)cc4)no3)n2)cc1,Ki,[6],1.24 nM
same,Ki,[1],82 nM
same,Ki,[2],785 nM
same,IC50,[3],300 nM
same,solubility,[4],27.9 µM
CC(C)S(=O)(=O)c1ccc(-c2cnc(N)c(-c3noc(-c4ccccc4)n3)n2)cc1,Ki,[6],5 nM
same,Ki,[1],400 nM
same,Ki,[2],4000 nM
same,IC50,[3],2300 nM
CNCc1ccc(-c2cc(-c3nc(-c4ccc(S(=O)(=O)C(C)C)cc4)cnc3N)on2)c(Cl)c1,Ki,[6],0.75 nM
same,Ki,[1],93 nM
same,Ki,[2],2610 nM
same,IC50,[3],210 nM
same,solubility,[4],4.4 µM
CC(C)S(=O)(=O)c1ccc(-c2cnc(N)c(C3CC(c4ccccc4)=NO3)n2)cc1 (racemic),Ki,[1],> 4000 nM
same,Ki,[2],> 4000 nM
same,IC50,[3],> 2500 nM
CC(C)S(=O)(=O)c1ccc(-c2cnc(N)c(C(=O)Nc3ccccc3)n2)cc1,Ki,[6],4 nM
same,Ki,[1],4000 nM
same,Ki,[2],2800 nM
same,IC50,[3],1030 nM
CC(C)S(=O)(=O)c1ccc(-c2cnc(N)c(-c3cc(-c4ccccc4)on3)n2)cc1,Ki,[6],2 nM
same,Ki,[1],1300 nM
same,Ki,[2],> 4000 nM
same,IC50,[3],800 nM
same,Ki,[8],530 nM
CCNCc1ccc(-c2cc(-c3nc(-c4ccc(S(=O)(=O)C(C)C)cc4)cnc3N)on2)cc1,Ki,[6],0.21 nM
same,Ki,[1],47 nM
same,Ki,[2],3350 nM
same,IC50,[3],76 nM
same,solubility,[4],72 µM
CC(C)S(=O)(=O)c1ccc(-c2cnc(N)c(-c3nc(-c4ccccc4)no3)n2)cc1,Ki,[6],26 nM
same,Ki,[1],1350 nM
same,Ki,[2],> 1600 nM
same,IC50,[3],> 2500 nM
CC(C)S(=O)(=O)c1ccc(-c2cnc(N)c(-c3nnc(-c4ccccc4)o3)n2)cc1,Ki,[6],1 nM
same,Ki,[1],> 10000 nM
same,Ki,[2],8900 nM
same,IC50,[3],410 nM
same,Ratio Ki,Homo sapiens [7],> 1000
same,Ki,[8],22 nM
same,Ratio Ki,Homo sapiens [9],> 1000
CNCc1ccc(-c2cc(-c3nc(-c4ccc(S(=O)(=O)C(C)C)cc4)cnc3N)on2)cc1 [BERZOSERTIB],Ki,[1],44 nM
same,Ki,[2],> 4000 nM
same,Ki,[11],26 nM
same,Ki,[12],39 nM
same,Ki,[13],59 nM
same,solubility,[4],52 µM
same,pKa,[5],8.2
same,Papp A→B,[14],7.2 ×10⁻⁶ cm/s
same,Ki,[15],18 nM
same,Ki,[16],130 nM
same,Ki,[17],8 nM
same,Ki,[18],33 nM
same,Ki,[8],140 nM
same,Ki,[19],150 nM
same,Ki,[20],30 nM
same,Ki,[21],15 nM
same,Ki,[22],190 nM
same,IC50,Cytochrome P450 2C9,> 30000 nM
same,IC50,[23],3000 nM
same,Vd,[24],21 L/kg
same,half-life,[25],11.6 h
same,Activity,HCT-116 [26],Active
same,IC50,[27],> 30000 nM
CNCc1ccc(-c2cc(-c3nc(-c4ccc(S(=O)(=O)C(C)C)cc4)cnc3N)on2)cc1Cl,Ki,[6],2.4 nM
same,Ki,[1],190 nM
same,Ki,[2],> 4000 nM
same,IC50,[3],130 nM
same,solubility,[4],1.36 µM
CC(C)S(=O)(=O)c1ccc(-c2cnc(N)c(-c3cc(-c4ccc(CN)cc4)no3)n2)cc1,Ki,[6],0.27 nM
same,Ki,[1],115 nM
same,Ki,[2],> 4000 nM
same,IC50,[3],> 25000 nM
same,solubility,[4],12.5 µM
